Measurements: ChEMBL document CHEMBL1129400 (J Med Chem, 1996)

What was measured:
[1] = target: T1, 5-hydroxytryptamine receptor 1A (Rattus norvegicus, UniProt P19327); test: Binding affinity against native 5-HT1A-receptors from rat hippocampus using radioligand ([3H]8-hydroxy-2-(di-n-propylamino)-tetraline) binding assay; type: tissue-based
T1 sequence (P19327 whole entry): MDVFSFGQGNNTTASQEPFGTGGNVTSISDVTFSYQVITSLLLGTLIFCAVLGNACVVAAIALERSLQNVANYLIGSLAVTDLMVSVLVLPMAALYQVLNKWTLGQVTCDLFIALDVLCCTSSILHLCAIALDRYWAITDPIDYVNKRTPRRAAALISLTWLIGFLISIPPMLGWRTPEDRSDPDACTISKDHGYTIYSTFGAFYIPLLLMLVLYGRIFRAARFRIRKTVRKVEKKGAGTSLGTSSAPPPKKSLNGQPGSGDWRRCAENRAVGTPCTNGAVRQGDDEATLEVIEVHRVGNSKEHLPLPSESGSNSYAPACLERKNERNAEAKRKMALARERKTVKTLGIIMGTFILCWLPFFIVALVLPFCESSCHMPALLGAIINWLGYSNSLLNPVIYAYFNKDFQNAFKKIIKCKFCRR

D(2) dopamine receptor = D(2) dopamine receptor (Rattus norvegicus, UniProt P61169); test: Compound was tested for binding affinity against native Dopamine receptor D2 from rat striatum using radioligand [3H]-spiperone)
D(2) dopamine receptor, sequence (P61169 whole entry): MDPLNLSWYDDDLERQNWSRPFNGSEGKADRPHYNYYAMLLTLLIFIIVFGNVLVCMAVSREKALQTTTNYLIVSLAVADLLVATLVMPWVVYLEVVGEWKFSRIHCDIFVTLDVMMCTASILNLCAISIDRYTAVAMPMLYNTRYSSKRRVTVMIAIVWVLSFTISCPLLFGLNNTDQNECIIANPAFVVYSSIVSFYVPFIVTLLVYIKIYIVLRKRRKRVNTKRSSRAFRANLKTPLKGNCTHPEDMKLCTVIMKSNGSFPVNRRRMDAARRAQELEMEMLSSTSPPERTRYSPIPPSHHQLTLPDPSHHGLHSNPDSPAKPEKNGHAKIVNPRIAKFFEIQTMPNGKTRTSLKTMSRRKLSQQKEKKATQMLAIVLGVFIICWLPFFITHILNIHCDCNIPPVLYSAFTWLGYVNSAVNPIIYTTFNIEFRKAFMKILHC
How it was run: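 Rat striatal membranes were prepared in Tris-HCl pH 7.4 with 10 µM pargyline, 0.1% ascorbic acid, 120 mM NaCl, 5 mM KCl, 2 mM CaCl2 and 1 mM MgCl2. Filtration and scintillation counting followed. Ki was obtained from the curve-fitted IC50 via Cheng-Prusoff; values are mean pKi ± SE.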

[2] = target: T2, Alpha-1B adrenergic receptor (Homo sapiens, UniProt P35368); test: Compound was tested for binding affinity against […] Alpha-1B adrenergic receptor using radioligand ([3H]-prazosin) binding assay
T2 sequence (P35368 whole entry): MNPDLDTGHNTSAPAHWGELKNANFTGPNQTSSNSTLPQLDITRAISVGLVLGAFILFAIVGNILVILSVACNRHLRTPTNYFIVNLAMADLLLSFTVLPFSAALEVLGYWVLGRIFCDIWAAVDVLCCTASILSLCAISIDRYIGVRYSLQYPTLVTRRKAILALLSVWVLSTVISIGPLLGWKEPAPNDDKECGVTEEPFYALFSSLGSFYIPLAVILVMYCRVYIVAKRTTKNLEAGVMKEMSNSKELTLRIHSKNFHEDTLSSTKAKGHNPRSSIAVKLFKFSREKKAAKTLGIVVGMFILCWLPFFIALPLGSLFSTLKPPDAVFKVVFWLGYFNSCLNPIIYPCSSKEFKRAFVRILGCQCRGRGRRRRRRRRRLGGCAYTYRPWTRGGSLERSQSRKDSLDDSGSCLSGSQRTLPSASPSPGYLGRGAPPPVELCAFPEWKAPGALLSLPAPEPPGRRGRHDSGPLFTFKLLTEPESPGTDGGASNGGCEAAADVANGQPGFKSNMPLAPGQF
How it was run: (§1)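 Membranes (30 µg protein) came from CHO cells stably transfected with the human α1-adrenoceptor subtype gene. […] Nonspecific binding was defined with 10 µM phentolamine. Filtration on PEI-treated filters followed. Ki came from the fitted IC50 via Cheng-Prusoff.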

[3] = target: T3, Alpha-1A adrenergic receptor (Homo sapiens, UniProt P35348); test: Compound was tested for binding affinity against human hippocampus Alpha-1A adrenergic receptor using radioligand ([3H]prazosin) binding assay; how it was run: as §1
T3 sequence (P35348 whole entry): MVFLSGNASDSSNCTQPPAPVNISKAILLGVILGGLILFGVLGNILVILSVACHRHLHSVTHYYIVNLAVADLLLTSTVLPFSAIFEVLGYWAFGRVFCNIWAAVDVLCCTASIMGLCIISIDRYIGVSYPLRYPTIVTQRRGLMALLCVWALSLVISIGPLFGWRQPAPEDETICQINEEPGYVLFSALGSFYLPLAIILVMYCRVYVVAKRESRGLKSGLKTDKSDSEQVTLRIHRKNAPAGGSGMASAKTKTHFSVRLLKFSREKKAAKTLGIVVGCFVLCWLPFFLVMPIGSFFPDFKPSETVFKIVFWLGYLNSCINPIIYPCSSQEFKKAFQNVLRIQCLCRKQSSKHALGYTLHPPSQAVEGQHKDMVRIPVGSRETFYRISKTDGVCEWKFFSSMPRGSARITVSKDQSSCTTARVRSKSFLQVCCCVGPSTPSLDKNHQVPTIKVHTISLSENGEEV

[4] = target: T4, Alpha-1D adrenergic receptor (Homo sapiens, UniProt P25100); test: Compound was tested for binding affinity against human hippocampus Alpha-1D adrenergic receptor using radioligand ([3H]prazosin) binding assay; how it was run: as §1
T4 sequence (P25100 whole entry): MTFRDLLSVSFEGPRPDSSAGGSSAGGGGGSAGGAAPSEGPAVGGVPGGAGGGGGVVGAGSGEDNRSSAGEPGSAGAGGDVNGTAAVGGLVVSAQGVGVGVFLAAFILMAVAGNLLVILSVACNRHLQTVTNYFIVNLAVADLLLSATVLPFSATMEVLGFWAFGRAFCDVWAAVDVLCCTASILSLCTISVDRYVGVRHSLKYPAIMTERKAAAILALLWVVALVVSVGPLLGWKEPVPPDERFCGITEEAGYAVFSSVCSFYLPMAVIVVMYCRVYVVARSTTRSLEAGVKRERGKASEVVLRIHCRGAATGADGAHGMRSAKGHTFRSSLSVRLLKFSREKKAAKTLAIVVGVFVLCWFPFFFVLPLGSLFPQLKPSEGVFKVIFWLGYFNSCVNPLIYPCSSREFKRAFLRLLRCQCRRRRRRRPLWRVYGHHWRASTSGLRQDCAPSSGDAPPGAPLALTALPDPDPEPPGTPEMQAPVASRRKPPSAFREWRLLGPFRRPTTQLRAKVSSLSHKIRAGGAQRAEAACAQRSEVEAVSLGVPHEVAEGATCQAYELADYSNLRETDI

[5] = target: T5, Adrenergic receptor alpha-2 (Rattus norvegicus, UniProt P22086+P19328+P22909); test: Binding affinity against native Alpha-2 adrenergic receptor from rat cerebral cortex using radioligand ([3H]rauwolscine) binding assay; type: tissue-based
T5 sequence (P22086 whole entry): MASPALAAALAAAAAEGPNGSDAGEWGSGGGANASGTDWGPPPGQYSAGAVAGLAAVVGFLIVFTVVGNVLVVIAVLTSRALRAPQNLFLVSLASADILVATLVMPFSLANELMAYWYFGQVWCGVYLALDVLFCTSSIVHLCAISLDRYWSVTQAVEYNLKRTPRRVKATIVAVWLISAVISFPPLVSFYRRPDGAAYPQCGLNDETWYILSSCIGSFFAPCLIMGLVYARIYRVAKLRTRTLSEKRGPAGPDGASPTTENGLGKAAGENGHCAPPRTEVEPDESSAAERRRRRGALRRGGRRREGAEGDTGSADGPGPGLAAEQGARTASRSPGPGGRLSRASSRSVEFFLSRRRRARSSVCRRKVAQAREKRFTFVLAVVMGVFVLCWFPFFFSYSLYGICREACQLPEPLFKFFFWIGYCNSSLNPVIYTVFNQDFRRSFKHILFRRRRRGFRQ
T5 sequence (P19328 whole entry): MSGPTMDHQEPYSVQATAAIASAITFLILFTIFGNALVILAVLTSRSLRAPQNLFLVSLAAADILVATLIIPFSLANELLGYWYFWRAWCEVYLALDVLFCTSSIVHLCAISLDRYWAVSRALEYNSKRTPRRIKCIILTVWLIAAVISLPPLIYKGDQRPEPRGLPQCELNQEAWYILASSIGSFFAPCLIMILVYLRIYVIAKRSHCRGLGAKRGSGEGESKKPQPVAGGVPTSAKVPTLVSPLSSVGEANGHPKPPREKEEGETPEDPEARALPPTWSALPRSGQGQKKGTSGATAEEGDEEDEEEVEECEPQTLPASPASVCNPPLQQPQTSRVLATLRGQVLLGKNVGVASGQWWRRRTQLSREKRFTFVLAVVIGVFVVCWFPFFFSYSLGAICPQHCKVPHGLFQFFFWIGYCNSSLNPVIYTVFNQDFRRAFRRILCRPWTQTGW
T5 sequence (P22909 whole entry): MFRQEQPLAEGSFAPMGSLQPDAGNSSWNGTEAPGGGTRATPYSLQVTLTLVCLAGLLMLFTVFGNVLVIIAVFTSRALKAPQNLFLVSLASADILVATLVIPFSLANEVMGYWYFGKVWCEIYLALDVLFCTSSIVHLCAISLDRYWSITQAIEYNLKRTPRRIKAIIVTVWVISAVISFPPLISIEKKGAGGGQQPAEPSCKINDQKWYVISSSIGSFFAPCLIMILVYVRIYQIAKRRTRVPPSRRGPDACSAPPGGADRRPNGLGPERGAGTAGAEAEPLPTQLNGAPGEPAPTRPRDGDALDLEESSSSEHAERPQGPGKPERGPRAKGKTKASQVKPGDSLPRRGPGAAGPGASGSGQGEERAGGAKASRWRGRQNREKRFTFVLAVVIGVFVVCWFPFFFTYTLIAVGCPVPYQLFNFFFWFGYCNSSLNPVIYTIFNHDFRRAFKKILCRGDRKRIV

[6] = target: T6, Alpha-1A adrenergic receptor (Bos taurus, UniProt P18130); test: Compound was tested for binding affinity against cloned Alpha-1A adrenergic receptor from bovine brain using radioligand ([3H]prazosin) binding assay
T6 sequence (P18130 whole entry): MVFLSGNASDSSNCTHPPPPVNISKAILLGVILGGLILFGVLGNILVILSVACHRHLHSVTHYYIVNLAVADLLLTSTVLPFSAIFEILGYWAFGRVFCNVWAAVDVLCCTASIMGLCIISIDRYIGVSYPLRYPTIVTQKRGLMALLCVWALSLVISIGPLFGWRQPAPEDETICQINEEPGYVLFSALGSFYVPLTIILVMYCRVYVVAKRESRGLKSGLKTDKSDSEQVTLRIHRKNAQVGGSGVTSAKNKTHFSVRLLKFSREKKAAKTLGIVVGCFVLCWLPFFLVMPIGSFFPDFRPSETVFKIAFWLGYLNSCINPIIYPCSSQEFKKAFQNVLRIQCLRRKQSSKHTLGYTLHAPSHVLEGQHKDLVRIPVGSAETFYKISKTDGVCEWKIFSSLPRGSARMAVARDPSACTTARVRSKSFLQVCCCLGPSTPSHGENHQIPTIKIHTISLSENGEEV

Ki [1] [µM] | Ki (D(2) dopamine receptor) [µM] | Ki [2] [nM] | Ki [3] [nM] | Ki [4] [nM] | Log Ki [5] | SMILES | Ki [6] [nM]
12.9 | 8.32 | 0.135 | 12.3 | 3.24 | -6.13 | COc1cc2nc(N3CCN(C(=O)c4ccco4)[C@@H]4CCCC[C@@H]43)nc(N)c2cc1OC | 
6.92 | > 10 |  |  |  | -6.17 | COc1cc2nc(N3CCN(C(=O)c4ccco4)C4CCCCC43)nc(N)c2cc1OC (racemic) | 
6.17 | > 10 |  |  |  | -5.86 | COc1cc2nc(N3CCN(C(=O)c4ccco4)[C@H]4CCCC[C@H]43)nc(N)c2cc1OC [CYCLAZOSIN] | 
2.34 | > 10 |  |  |  |  | COc1cc2nc(N3CCN(C(=O)c4ccco4)CC3)nc(N)c2cc1OC [PRAZOSIN] | 

SMILES | Ki [1] [µM] | Ki (D(2) dopamine receptor) [µM] | Ki [2] [nM] | Ki [3] [nM] | Ki [4] [nM] | Log Ki [5] | Ki [6] [nM]
O=C(CCCN1CCC2(CC1)C(=O)NCN2c1ccccc1)c1ccc(F)cc1 [SPIPERONE] | 0.0251 |  |  |  |  |  | 13.5
